From PMC8248323 (Clinical Pharmacology in Drug Development, 2021)
Like-named read-outs stand apart in the source and are kept apart here.

Key:
P‐gp [1] = molecular target: T1, P‐gp (Homo sapiens, UniProt P08183); assay: In vitro transporter substrate assessment; format: in vitro ADME
CYP2C9 = CYP2C9 (Homo sapiens, UniProt P11712); assay: In vitro CYP inhibition; format: in vitro ADME
CYP2C19 = CYP2C19 (Homo sapiens, UniProt P33261); assay: In vitro CYP inhibition; format: in vitro ADME
OATP1B3 = OATP1B3 (Homo sapiens, UniProt Q9NPD5); assay: In vitro transporter inhibition; format: in vitro ADME
OATP1B1 [2] = molecular target: T2, OATP1B1 (Homo sapiens, UniProt Q9Y6L6); assay: In vitro transporter inhibition; format: in vitro ADME
[3] = Phase 1 DDI study 004 part A: lemborexant plasma PK with/without rifampin; format: in vivo, human
OATP1B1 [4] = molecular target: T2, OATP1B1; assay: In vitro transporter substrate assessment; format: in vitro ADME
MATE2‐K = MATE2‐K (Homo sapiens, UniProt Q86VL8); assay: In vitro transporter inhibition; format: in vitro ADME
OCT2 = OCT2 (Homo sapiens, UniProt O15244); assay: In vitro transporter inhibition; format: in vitro ADME
P‐gp [5] = molecular target: T1, P‐gp; assay: In vitro transporter inhibition; format: in vitro ADME
OAT3 = OAT3 (Homo sapiens, UniProt Q8TCC7); assay: In vitro transporter inhibition; format: in vitro ADME
[6] = Phase 1 DDI study 004 part A: lemborexant plasma PK with/without itraconazole; format: in vivo, human
[7] = format: in vivo, human; settings: for estimated lemborexant exposure: population PK model
[8] = Phase 1 DDI study 004 part B: midazolam; settings: clinically relevant concentrations, daily dosing up to 10 mg
[9] = molecular target: breast cancer resistance protein (Homo sapiens, UniProt Q9UNQ0); assay: In vitro transporter inhibition; format: in vitro ADME
CYP3A [10] = format: in vitro ADME; settings: in vitro
OAT1 = OAT1 (Homo sapiens, UniProt Q4U2R8); assay: In vitro transporter inhibition; format: in vitro ADME
CYP1A2 = CYP1A2 (Homo sapiens, UniProt P05177); assay: In vitro CYP inhibition; format: in vitro ADME
CYP2A6 = CYP2A6 (Homo sapiens, UniProt P11509); assay: In vitro CYP inhibition; format: in vitro ADME
CYP2D6 = CYP2D6 (Homo sapiens, UniProt P10635); assay: In vitro CYP inhibition; format: in vitro ADME
[11] = Phase 1 DDI study 012: lemborexant plasma PK with/without fluconazole; format: in vivo, human; settings: for AUC: human, plasma
CYP3A [12] = assay: in vitro; format: in vitro ADME
CYP3A [13] = format: in vitro ADME; settings: in vitro metabolism studies; unpublished data
[14] = Safety assessments in phase 1 DDI studies 004 and 012; format: in vivo, human
Procedure, shortened: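 Two open-label single-site phase 1 studies in healthy adults, morning dosing. Test compound 10 mg was given alone and with a strong CYP3A inhibitor (200 mg) or inducer (600 mg) daily for 20 days, or with a moderate CYP3A inhibitor (400 mg, then 200 mg daily). It was also given daily for 13 days around CYP3A/CYP2B6 probe substrates. All treatment-emergent and serious AEs were recorded, with serum chemistry, hematology and urinalysis.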

[15] = both phase 3 studies; cited from earlier work
MATE1 = MATE1 (Homo sapiens, UniProt Q96FL8); assay: In vitro transporter inhibition; format: in vitro ADME
CYP2B6 = format: in vitro ADME; settings: in vitro
BCRP = BCRP (Homo sapiens, UniProt Q9UNQ0); assay: In vitro transporter substrate assessment; format: in vitro ADME
OCT1 = OCT1 (Homo sapiens, UniProt O15245); assay: In vitro transporter inhibition; format: in vitro ADME
[16] = lemborexant + rifampin / lemborexant alone
[17] = coadministration with itraconazole
[18] = lemborexant + itraconazole / lemborexant alone
[19] = coadministration with fluconazole
[20] = lemborexant + fluconazole / lemborexant alone
[21] = rifampin cohort, N = 15, lemborexant alone days 1‐14, with rifampin days 22‐35

T2 sequence (Q9Y6L6 whole entry): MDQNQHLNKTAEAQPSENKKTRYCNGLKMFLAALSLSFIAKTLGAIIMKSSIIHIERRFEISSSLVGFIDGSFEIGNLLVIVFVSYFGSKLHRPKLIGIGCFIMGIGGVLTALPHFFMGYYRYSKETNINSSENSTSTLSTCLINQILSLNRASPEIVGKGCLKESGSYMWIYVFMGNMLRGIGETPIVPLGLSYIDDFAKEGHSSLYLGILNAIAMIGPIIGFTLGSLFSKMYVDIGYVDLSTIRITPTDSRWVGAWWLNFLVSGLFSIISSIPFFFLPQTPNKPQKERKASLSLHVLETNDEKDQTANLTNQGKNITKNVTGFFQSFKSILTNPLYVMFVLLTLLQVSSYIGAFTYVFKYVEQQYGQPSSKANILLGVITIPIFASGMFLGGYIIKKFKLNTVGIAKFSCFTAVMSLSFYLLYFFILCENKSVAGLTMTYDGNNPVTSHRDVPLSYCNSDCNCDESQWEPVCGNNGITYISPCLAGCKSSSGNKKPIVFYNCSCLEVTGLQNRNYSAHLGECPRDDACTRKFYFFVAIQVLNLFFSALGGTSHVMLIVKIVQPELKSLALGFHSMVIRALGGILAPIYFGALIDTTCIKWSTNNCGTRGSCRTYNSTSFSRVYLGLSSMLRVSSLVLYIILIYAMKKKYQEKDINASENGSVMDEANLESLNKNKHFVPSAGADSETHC
T1 sequence (P08183 whole entry): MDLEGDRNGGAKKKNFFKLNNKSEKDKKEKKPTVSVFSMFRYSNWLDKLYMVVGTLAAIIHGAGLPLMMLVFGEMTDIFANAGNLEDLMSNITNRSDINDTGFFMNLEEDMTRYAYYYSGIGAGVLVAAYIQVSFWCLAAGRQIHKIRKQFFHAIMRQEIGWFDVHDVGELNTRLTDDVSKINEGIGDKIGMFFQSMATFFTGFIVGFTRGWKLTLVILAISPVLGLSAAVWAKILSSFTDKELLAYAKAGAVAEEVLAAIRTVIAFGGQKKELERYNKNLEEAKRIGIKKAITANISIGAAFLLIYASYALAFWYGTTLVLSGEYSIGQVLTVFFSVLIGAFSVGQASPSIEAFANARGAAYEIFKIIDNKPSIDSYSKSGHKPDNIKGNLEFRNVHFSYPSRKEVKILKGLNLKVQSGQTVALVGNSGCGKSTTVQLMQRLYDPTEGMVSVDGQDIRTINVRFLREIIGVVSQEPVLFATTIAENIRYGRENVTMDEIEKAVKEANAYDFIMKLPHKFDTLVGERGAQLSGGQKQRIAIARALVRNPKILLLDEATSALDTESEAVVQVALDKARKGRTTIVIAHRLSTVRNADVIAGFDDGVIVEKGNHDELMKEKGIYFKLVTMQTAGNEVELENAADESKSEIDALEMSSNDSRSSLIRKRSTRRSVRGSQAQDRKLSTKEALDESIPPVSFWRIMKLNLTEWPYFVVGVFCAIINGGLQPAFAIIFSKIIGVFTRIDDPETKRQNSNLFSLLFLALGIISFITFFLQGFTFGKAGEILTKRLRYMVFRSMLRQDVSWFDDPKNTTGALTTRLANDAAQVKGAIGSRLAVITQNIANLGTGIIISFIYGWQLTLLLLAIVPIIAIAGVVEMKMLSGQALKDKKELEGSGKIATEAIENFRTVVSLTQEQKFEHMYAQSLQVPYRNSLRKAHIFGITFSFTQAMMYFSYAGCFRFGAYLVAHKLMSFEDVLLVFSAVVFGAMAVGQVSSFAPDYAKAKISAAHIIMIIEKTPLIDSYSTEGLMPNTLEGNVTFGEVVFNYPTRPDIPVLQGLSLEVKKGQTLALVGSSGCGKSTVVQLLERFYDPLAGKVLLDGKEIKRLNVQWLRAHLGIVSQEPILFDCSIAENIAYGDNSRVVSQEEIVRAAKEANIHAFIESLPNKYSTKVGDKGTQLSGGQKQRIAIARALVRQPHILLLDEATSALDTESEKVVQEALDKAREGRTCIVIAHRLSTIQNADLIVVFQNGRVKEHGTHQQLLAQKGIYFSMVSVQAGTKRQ
Chain of OCT1 (O15245 whole entry): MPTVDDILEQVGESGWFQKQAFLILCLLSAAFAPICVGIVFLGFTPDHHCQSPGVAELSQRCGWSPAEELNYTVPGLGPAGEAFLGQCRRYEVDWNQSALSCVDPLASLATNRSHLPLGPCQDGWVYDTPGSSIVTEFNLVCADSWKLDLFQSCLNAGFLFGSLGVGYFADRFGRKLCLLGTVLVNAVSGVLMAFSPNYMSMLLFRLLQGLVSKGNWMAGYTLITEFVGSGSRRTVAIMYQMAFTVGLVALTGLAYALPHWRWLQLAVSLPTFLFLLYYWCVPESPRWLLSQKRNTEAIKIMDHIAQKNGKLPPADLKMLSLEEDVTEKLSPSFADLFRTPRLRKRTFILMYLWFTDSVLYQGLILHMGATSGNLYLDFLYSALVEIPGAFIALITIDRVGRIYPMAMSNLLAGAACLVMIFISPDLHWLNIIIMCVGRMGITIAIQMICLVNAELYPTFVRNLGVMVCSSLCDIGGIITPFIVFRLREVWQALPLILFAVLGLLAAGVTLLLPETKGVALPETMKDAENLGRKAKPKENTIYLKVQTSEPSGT
Chain of CYP2C19 (P33261 whole entry): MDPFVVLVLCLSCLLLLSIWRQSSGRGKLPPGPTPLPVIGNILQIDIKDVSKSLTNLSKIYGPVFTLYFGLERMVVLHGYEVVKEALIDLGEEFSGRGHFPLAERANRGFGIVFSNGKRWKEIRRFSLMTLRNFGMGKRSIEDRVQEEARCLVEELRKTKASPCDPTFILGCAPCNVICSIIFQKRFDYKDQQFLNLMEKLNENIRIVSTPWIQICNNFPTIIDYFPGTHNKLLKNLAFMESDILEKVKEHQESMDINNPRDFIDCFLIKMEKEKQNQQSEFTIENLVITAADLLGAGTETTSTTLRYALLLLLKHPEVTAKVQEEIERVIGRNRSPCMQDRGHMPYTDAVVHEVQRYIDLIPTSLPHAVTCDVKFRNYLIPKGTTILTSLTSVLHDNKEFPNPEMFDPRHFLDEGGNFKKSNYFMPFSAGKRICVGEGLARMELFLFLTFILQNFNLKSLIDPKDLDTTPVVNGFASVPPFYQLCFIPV
Chain of CYP2D6 (P10635 whole entry): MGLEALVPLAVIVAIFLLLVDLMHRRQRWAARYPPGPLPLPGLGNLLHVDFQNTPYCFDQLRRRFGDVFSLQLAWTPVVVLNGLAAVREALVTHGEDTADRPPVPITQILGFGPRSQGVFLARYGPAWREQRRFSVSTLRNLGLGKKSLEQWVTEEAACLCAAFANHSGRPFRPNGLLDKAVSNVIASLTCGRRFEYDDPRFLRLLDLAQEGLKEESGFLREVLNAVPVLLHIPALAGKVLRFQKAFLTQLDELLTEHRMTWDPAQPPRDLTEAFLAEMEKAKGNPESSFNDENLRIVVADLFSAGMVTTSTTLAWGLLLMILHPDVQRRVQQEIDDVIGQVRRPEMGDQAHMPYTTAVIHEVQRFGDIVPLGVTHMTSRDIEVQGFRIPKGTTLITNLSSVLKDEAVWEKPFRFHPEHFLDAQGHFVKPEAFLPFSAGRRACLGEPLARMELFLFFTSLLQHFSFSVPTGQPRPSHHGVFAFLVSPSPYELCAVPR
Chain of BCRP (Q9UNQ0 whole entry): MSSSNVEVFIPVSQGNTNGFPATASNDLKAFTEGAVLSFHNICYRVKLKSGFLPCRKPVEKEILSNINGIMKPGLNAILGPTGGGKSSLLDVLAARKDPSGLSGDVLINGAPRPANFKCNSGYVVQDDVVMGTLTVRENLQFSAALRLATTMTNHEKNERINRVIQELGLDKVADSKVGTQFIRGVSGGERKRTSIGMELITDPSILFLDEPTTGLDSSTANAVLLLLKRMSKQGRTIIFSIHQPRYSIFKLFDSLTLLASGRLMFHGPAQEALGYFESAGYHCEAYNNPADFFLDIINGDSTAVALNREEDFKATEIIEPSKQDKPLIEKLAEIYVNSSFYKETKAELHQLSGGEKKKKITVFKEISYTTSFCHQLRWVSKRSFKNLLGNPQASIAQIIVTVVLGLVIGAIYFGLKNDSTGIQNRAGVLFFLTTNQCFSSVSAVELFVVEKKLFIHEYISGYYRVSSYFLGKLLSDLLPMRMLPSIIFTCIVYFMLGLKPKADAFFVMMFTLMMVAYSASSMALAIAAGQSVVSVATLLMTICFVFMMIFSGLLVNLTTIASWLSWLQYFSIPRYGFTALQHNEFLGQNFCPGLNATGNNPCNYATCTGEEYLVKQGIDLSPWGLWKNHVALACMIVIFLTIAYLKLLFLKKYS
Chain of breast cancer resistance protein (Q9UNQ0 whole entry): as above
Chain of CYP2A6 (P11509 whole entry): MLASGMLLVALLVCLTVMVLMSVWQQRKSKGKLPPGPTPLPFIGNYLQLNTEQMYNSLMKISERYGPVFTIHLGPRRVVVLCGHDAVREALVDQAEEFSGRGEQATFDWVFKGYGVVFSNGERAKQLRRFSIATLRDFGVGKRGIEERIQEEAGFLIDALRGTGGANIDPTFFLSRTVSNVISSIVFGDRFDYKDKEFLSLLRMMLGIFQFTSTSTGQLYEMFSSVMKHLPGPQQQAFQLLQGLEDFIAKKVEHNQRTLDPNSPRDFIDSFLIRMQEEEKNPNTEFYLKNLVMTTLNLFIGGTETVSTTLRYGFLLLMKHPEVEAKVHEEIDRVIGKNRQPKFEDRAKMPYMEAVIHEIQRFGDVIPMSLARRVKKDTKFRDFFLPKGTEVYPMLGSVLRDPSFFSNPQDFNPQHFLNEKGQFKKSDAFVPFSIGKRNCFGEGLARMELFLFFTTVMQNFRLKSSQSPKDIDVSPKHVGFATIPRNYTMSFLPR

## Cc1ncc(OC[C@@]2(c3cccc(F)c3)C[C@H]2C(=O)Nc2ccc(F)cn2)c(C)n1 [Lemborexant, (1R,2S)‐2‐{[(2,4‐dimethylpyrimidin‐5‐yl)oxy]methyl}‐2‐(3‐fluorophenyl)‐N‐(5‐fluoropyridin‐2‐yl)cyclopropanecarboxamide]
P‐gp [1]
  substrate of P‐gp: potential poor substrate
CYP2C9
  inhibition of CYP2C9: do not inhibit
CYP2C19
  inhibition of CYP2C19: do not inhibit
OATP1B3
  inhibition of OATP1B3: do not inhibit
OATP1B1 [2]
  inhibition of OATP1B1: do not inhibit
[3]; coadministration with rifampin
  decrease in lemborexant AUC0‐inf: > 90%
  decrease in lemborexant Cmax: > 90%
[3]; human, plasma, 10 mg
  half-life: 45.6 h
[3]; human, plasma, 10 mg, AUC0‐inf, Geometric LSM, lemborexant 10 mg alone, n = 15, rifampin cohort
  AUC: 389 ng·h/mL
[3]; human, plasma, 10 mg, AUC0‐inf, Mean (SD), lemborexant 10 mg alone, rifampin cohort
  AUC: 428 ng·h/mL
[3]; human, plasma, 10 mg, AUC0‐t, Mean (SD), lemborexant 10 mg alone, rifampin cohort
  AUC: 409 ng·h/mL
[3]; human, plasma, 10 mg, Geometric LSM, lemborexant 10 mg alone, n = 15, rifampin cohort
  Cmax: 55.5 ng/mL
[3]; human, plasma, 10 mg, Mean (SD), lemborexant 10 mg alone, rifampin cohort
  Cmax: 58.9 ng/mL
[3]; human, plasma, AUC0‐inf, Geometric LSM, lemborexant 10 mg + rifampin 600 mg, n = 9
  AUC: 13.4 ng·h/mL
[3]; human, plasma, AUC0‐inf, Mean (SD), lemborexant 10 mg + rifampin 600 mg
  AUC: 15.8 ng·h/mL
[3]; human, plasma, AUC0‐t, Geometric LSM, lemborexant 10 mg + rifampin 600 mg once daily, n = 15
  AUC: 12.3 ng·h/mL
[3]; human, plasma, AUC0‐t, Mean (SD), lemborexant 10 mg + rifampin 600 mg
  AUC: 13.5 ng·h/mL
[3]; human, plasma, Geometric LSM, lemborexant 10 mg + rifampin 600 mg, n = 15
  Cmax: 4.7 ng/mL
[3]; human, plasma, Mean (SD), lemborexant 10 mg + rifampin 600 mg
  Cmax: 5.3 ng/mL
[3]; [16]
  AUC0‐inf, Geometric Mean Ratio (90%CI): 0.034 (0.026‐0.045)
  AUC0‐t, Geometric Mean Ratio (90%CI): 0.033 (0.027‐0.040)
  Cmax, Geometric Mean Ratio (90%CI): 0.085 (0.067‐0.107)
OATP1B1 [4]
  substrate of OATP1B1: neither lemborexant nor M10 was a substrate
MATE2‐K
  inhibition of MATE2‐K: do not inhibit
OCT2
  inhibition of OCT2: do not inhibit
P‐gp [5]
  inhibition of P‐gp: do not inhibit
OAT3
  inhibition of OAT3: do not inhibit
[6]; [17]
  increase in lemborexant AUC0–inf: 3.7 fold
  increase in lemborexant Cmax: 1.4 fold
[6]; human, plasma, 10 mg
  half-life: 54.4 h
[6]; human, plasma, 10 mg, AUC0‐inf, Geometric LSM, lemborexant 10 mg alone, n = 15, itraconazole cohort
  AUC: 433 ng·h/mL
[6]; human, plasma, 10 mg, AUC0‐inf, Mean (SD), lemborexant 10 mg alone, itraconazole cohort
  AUC: 464 ng·h/mL
[6]; human, plasma, 10 mg, AUC0‐t, Mean (SD), lemborexant 10 mg alone, itraconazole cohort
  AUC: 437 ng·h/mL
[6]; human, plasma, AUC0‐inf, Geometric LSM, lemborexant 10 mg + itraconazole 200 mg, n = 11
  AUC: 1600 ng·h/mL
[6]; human, plasma, AUC0‐inf, Mean (SD), lemborexant 10 mg + itraconazole 200 mg
  AUC: 1640 ng·h/mL
[6]; human, plasma, AUC0‐t, Geometric LSM, lemborexant 10 mg + itraconazole 200 mg once daily, n = 14
  AUC: 1480 ng·h/mL
[6]; human, plasma, AUC0‐t, Mean (SD), lemborexant 10 mg + itraconazole 200 mg
  AUC: 1540 ng·h/mL
[6]; human, plasma, Cmax, Mean (SD), lemborexant 10 mg + itraconazole 200 mg
  Cmax: 75 ng/mL
[6]; [18]
  AUC0‐inf, Geometric Mean Ratio (90%CI): 3.702 (3.183‐4.306)
  AUC0‐t, Geometric Mean Ratio (90%CI): 3.605 (3.122‐4.162)
  Cmax, Geometric Mean Ratio (90%CI): 1.360 (1.181‐1.567)
[7]; average, with versus without weak CYP3A inhibitors
  higher exposure with weak CYP3A inhibitors: 30%
[7]; subjects coadministered weak CYP3A inhibitors, n = 15, studies 303 and 304
  estimated lemborexant exposure: 420 ng·h/mL
[7]; subjects not coadministered weak CYP3A inhibitors, n = 257, studies 303 and 304
  estimated lemborexant exposure: 330 ng·h/mL
[7]; with versus without weak CYP3A inhibitors
  degree of CYP3A inhibition (exposure ratio): 1.3 fold
[8]
  clinical effect on CYP2B6: has the potential to induce CYP2B6
[9]
  inhibition of breast cancer resistance protein: do not inhibit
CYP3A [10]
  induction of CYP3A: have the potential to induce
OAT1
  inhibition of OAT1: do not inhibit
CYP1A2
  inhibition of CYP1A2: do not inhibit
CYP2A6
  inhibition of CYP2A6: do not inhibit
CYP2D6
  inhibition of CYP2D6: do not inhibit
[11]; [19]
  increase in lemborexant AUC0–inf: ~4 fold
  increase in lemborexant Cmax: 1.6 fold
[11]; AUC0‐inf, Geometric LSM, lemborexant 10 mg + fluconazole 200 mg, n = 12
  AUC: 1560 ng·h/mL
[11]; AUC0‐inf, Mean (SD), lemborexant 10 mg + fluconazole 200 mg
  AUC: 1540 ng·h/mL
[11]; AUC0‐t, Geometric LSM, lemborexant 10 mg + fluconazole 200 mg once daily, n = 14
  AUC: 1330 ng·h/mL
[11]; AUC0‐t, Mean (SD), lemborexant 10 mg + fluconazole 200 mg
  AUC: 1360 ng·h/mL
[11]; [20]
  AUC0‐inf, Geometric Mean Ratio (90%CI): 4.175 (3.828‐4.553)
  AUC0‐t, Geometric Mean Ratio (90%CI): 3.759 (3.486‐4.053)
  Cmax, Geometric Mean Ratio (90%CI): 1.622 (1.336‐1.969)
CYP3A [12]
  KI (inactivation): 25.2 µM
  inhibition at 30 μmol/L: 61.5%
  kinact: 0.000838 s⁻¹
CYP3A [13]
  metabolic pathway: predominantly metabolized by the cytochrome P450 3A (CYP3A) pathway
[14]; across the phase 1 studies
  subjects who experienced sleep paralysis: 4 subjects
[14]; all cases
  time of sleep paralysis after lemborexant dosing: ≤ 1 h
[14]; all cases, resolved, no discontinuation
  severity of sleep paralysis: mild
[14]; phase 1 DDI studies
  changes in laboratory values, vital signs, electrocardiograms, or physical examination findings: no clinically important changes
[14]; phase 1 studies
  tolerability: generally well tolerated
[14]; [21]
  AEs: 4 (26.7) n (%)
  AEs leading to study discontinuation: 0 n (%)
  AEs, Mild: 4 (26.7) n (%)
  AEs, Moderate: 0 n (%)
  AEs, Severe: 0 n (%)
  Death: 0 n (%)
  SAEs: 0 n (%)
  Treatment‐related AEs: 2 (13.3) n (%)
[15]
  tolerability: well tolerated
MATE1
  inhibition of MATE1: do not inhibit
CYP2B6
  induction of CYP2B6: have the potential to induce
BCRP
  substrate of BCRP: neither lemborexant nor M10 was a substrate
OCT1
  inhibition of OCT1: do not inhibit
